The results in this text go back to the RNAGym collection of RNA variant scans (doi:10.1126/science.aae0568).

The labels stand for the following.
B1: tRNA (parent)
chain: GUUCCGUUGGCGUAAUGGUAACGCGUCUCCCUCCUAAGGAGAAGACUGCGGGUUCGAGUCCCGUACGGAACG

Fewer inactive variants are shown than the library holds.

Variants of B1 are the subject of the data set. The data set is described as follows: yeast fitness relative to wild type (ratio to wild type); higher = fitter; tRNA-Arg(CCU), competitive growth, 37 C, YPD. Put shortly: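 Start and end populations of a pooled competition were compared by 100-nucleotide paired-end sequencing of gene amplicons. The Saccharomyces cerevisiae strains carried tRNA-Arg(CCU) gene variants at the native genomic locus, synthesised with a 3% per-site mutation rate at 69 sites, and competed in YPD at 37°C for 24 hours in six parallel replicates. Darwinian fitness relative to wild type was based on the change in genotype frequencies. Genotypes required ≥ 100 starting reads, and estimates < 0.5 were set to 0.5.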
With G10C G17A U28G G39A C49A, the yeast fitness is at most 0.5.
In the case of C5U A20C G39C G58A it was at most 0.5; in that of C5G G10A A37C G56A, 0.567; in that of G17C C24U A36G, 0.607.
In the case of G10A C30U C60G it was at most 0.5.
Under A37G U59G stands 0.75; under A14U G18A C24A C34A, 0.53; under C11U U32G C62A, 0.618.
With A14U U28A C33U, the yeast fitness was 0.714.
Consider C4G U16A A43C, for which the yeast fitness is at most 0.5.
In the case of C4U C22G C27U G50A G63A it was at most 0.5.
Consider U2A C5G G17C G56C A57G G68U, for which the yeast fitness stood at 0.558.
In the case of C30U A45C G52C it was 0.568.
In the case of G9A C24A G38A it was at most 0.5.
Under C4U A57G G58C stands 0.736; under G17C A43U G48A C66G, at most 0.5.
For U26A C27A U28A C34U G68A A69C, the yeast fitness was found to be 0.534.
Under C62G A69G stands 0.819; under G9A G12U A14U U53A, 0.529.
As to U47A G52A, the yeast fitness amounted to 0.821.
Under G48C G56A C61A stands at most 0.5.
Regarding C4G A20G C22G C33U A36C A40U, the yeast fitness was at most 0.5.
Turning to U19C A37C A45C C46A, the yeast fitness is 0.897.
On to U8C C29A, for which the yeast fitness worked out at 0.664.
Under G44C G52A A69G stands at most 0.5.
In the case of C11A C27G C31A it was 0.543; in that of U8C C11U C46U C49A, at most 0.5.
In the case of A42C A45G it was 0.95.
With C11G A45G C49U C55A A70U, the yeast fitness was at most 0.5.
In the case of C22U A65U A70U it was 0.628; in that of G17C C33U A43G, at most 0.5; in that of U3C A21U C66G, at most 0.5.
In the case of A21C C46G A65U it was 0.658; in that of G6A C34A A40U, 0.556.
In the case of C4U G10C G48C G63C G67A it was at most 0.5.
As to C11U C30A C49U G67U, the yeast fitness was at most 0.5.
Under U19A C66A stands 0.607.
In the case of C46U A70C it was 0.976; in that of U2A C11U U19G A42U G48A, at most 0.5; in that of C11A A15G A40G C49U C60A C61A, at most 0.5.
Under A20C C22G C29A C55G G56C stands at most 0.5; under A20G C31U A42U C46U A65C, at most 0.5.
Consider G10A C11G C30G A57G G58A U59A, for which the yeast fitness is at most 0.5.
In the case of G23C G25A C61U it was 0.536; in that of G6C C31U C34G, at most 0.5; in that of C24U C31G C55A A57U U59C C60U, at most 0.5.
Under A21G C61U A70U stands 0.776.
As for C27U G63A, the yeast fitness stood at 0.867.
Under A20C A40C G48C stands 0.719; under C34A A45U C46A G50A U54C C55G, at most 0.5.
Under U13G C31G A43U C46G A70U stands at most 0.5; under U16A C55A, 0.699; under U28A C55U, 0.739.
In the case of G39C C66U A69U, the yeast fitness came to 0.551.
In the case of A15U G68C it was 0.671; in that of C11G C30G C33A C66U, at most 0.5; in that of U3G C4A A40U C62U G63C, at most 0.5.
In the case of U3A C30G it was 0.598.
Under U3G A14G A43U U54A A57C stands at most 0.5; under G9A U32C C33G A37G G52A C55U A65U, 0.583.
For A15C G17A C22U G23C G51A A69C, the yeast fitness is 0.567.
In the case of A45C U59C A70C it was 0.741.
Under G9C U13C C55U A57C stands at most 0.5; under U7A C55G G58C, at most 0.5; under U2C C27A C60G, at most 0.5.
In the case of C49U U59G C60U it was at most 0.5; in that of C4U U16C U32A G58A C60U, at most 0.5; in that of U8G G58U A65G G67A, 0.547.
Turning to C24G A42C C66U, the yeast fitness was at most 0.5.
Under C30G U35A A65C stands at most 0.5; under C22U A36C U54C A57U, at most 0.5.
In the case of A15C it was 0.904.
Under G12A G67C stands 0.848; under U19C G56A, 0.91; under G6C A21G C30G A37U, 0.566.
Consider U19G C49A C62G C66U A70G, for which the yeast fitness was at most 0.5.
In the case of C5A G9C A36U U54A C55U it was at most 0.5.
In the case of A14U C27U C66G it was at most 0.5; in that of G18A A45C C55U C61G, at most 0.5; in that of C11G A36C A57C C66G, at most 0.5.
Under U2A A20C G52A stands 0.542; under U2C A40U G50A, 0.571; under U19G A43U, 1.04.
As to G38C G56C, the yeast fitness came out at 0.516.
As for U16A C33U A45G C49A U53A, the yeast fitness was at most 0.5.
Under A45C A57U C60U A65C stands at most 0.5; under C4G C34U G41A, at most 0.5.
In the case of G25C C29G A43C it was at most 0.5; in that of G23A C62G, 0.782.
Turning to U16A G17A A20G C22G C61U G68C, the yeast fitness is 0.559.
In the case of U13C G58C A69U it was 0.7; in that of G18C G25C U28G A42G U47C C49U A57U, at most 0.5.
As to C4U C22G A42G, the yeast fitness was determined as 0.695.
Under U7C G23A C33G stands at most 0.5; under G10A A14U A43C A69C, at most 0.5.
Under U16A C24G G51A stands at most 0.5.
U8A C61A G67C: the yeast fitness worked out at 0.561.
In the case of C5G A20C C24U C55U it was at most 0.5.
Turning to G9A G23C A37G, the yeast fitness is at most 0.5.
Under G25A C46U G50C stands 0.556; under C5G G39A A70G, 0.617; under C4A C11U, 0.781.
Under U3G U8G U19A A69C stands at most 0.5.
In the case of C27A C55G it was 0.646; in that of A36G C61U A69C, 0.693.
As to C46A U64G, the yeast fitness amounted to 0.82.
For the variant U26G A37G G51C, the yeast fitness came to 0.801.
For the variant C5A A15U C31G G39A G58A G67A, the yeast fitness was 0.558.
Under C5U G44C G68C stands 0.697.
As for G9C C31A C49G C55G A70C, the yeast fitness is at most 0.5.
As for C29G G48C C60G, the yeast fitness stood at 0.515.
With C5A G50C, the yeast fitness amounted to 0.626.
In the case of U2A U16G G18C it was 0.614.
In the case of U28C C49U it was 0.905; in that of G12A U35A A45C, 0.528; in that of C5U G51A G56A A65C, at most 0.5.
Under U32C A43G A45G stands 0.608; under C5U G25C C29A, at most 0.5; under U26C C31A C66G, at most 0.5.
Take C5A G17A A40U: the yeast fitness was at most 0.5.
G9C G67C: the yeast fitness was 0.746.
In the case of C34G G63A G67A it was at most 0.5; in that of C11G A15C C62G, at most 0.5; in that of U2A G67U, 0.824.
Under A20G C24G C27U A40C stands 0.532.
Under G9A A36U G39A stands 0.535; under C22U C55G, 0.578.
As for G9U G23C A45U G51C, the yeast fitness was at most 0.5.
Under A45C C60A C66U stands at most 0.5; under C31U C60U, 0.841.
Under C4A C61U A69C stands 0.578; under G6C A14U A70C, 0.591.
Consider C4A U54G, for which the yeast fitness stood at 0.612.
On to U8C A42G G68A, for which the yeast fitness stood at 0.63.
Under U59G G67A stands 0.796.
Under G6C U35A A43U C62U G68C stands at most 0.5; under C5G A20C U28C C29A A36U A40U C49G G63C A70U, 0.579; under C5U U16G A65G C66U, at most 0.5.
Under A15U A20U A45C A57G stands at most 0.5; under U8G C46G G52A, at most 0.5; under C24G C29U G51C, 0.576.
In the case of G12A G25A G52A, the yeast fitness was 0.583.
Under C4A C33U A37G stands at most 0.5; under C29U C62A C66U, at most 0.5; under G12A C30U U32G A36U G39C G50C, at most 0.5.
As to C49U C61U A70G, the yeast fitness amounted to 0.831.
C11U A21G C55G: the yeast fitness was 0.566.
Under C5G C11U A14G G25C C29G stands at most 0.5; under U3G C66A, 0.591.
In the case of A20U C49G it was 0.752; in that of A37G A40U A65G, 0.571.
In the case of G63C U64C it was 0.969; in that of C24G C49A, at most 0.5; in that of G23C A42U A43G A65U, at most 0.5.
Take G52C C55U: the yeast fitness is 0.522.
Take C31U A37U U54A: the yeast fitness was determined as 0.514.
Consider U19A G23C C30A A36G C60U, for which the yeast fitness is at most 0.5.
Under U2C G18C A21G stands 0.569; under C5G A45U, 1.01; under A15C A36C G38C G52A, at most 0.5.
Take G17A C66A: the yeast fitness is 0.647.
On to C55G A70C, for which the yeast fitness came out at 0.566.
In the case of C5U A65C it was 0.922; in that of C11U U19A A43U A65U, 0.53; in that of U2C C22U A69C, 0.511.
Under A15C C55U stands 0.625.
In the case of U28C A43C C46A G48C, the yeast fitness is at most 0.5.
